Usually Ki stands for a dissociation constant, usually derived from enzyme kinetics or from competition with a known ligand.

Each structure is given as a SMILES string.

Test [1] has as its target 5-hydroxytryptamine receptor 7 (Homo sapiens, UniProt P34969). Briefly: Displacement of [3H]-5-CT from human 5-HT7b receptor expressed in HEK293 cells after 1 hr. In kind it is cell-based. On the technique in general: In a radioligand displacement assay an active substance lowers the binding of a labelled ligand.
Test [2] addresses T1, 5-hydroxytryptamine receptor 1A (Homo sapiens, UniProt P08908).
T1 sequence (P08908 whole entry): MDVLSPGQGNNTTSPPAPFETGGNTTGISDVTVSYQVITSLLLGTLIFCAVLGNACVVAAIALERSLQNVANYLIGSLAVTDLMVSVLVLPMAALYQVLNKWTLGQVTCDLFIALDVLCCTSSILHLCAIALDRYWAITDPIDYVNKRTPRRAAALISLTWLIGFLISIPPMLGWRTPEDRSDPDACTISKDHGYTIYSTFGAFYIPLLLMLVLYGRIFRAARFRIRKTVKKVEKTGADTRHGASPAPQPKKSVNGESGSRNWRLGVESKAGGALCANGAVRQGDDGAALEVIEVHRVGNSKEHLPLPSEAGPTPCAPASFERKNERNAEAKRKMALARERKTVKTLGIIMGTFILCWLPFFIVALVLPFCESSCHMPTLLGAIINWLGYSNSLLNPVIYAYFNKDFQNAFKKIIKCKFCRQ
As to the kind of experiment: Displacement of [3H]-8-OH-DPAT from human 5-HT1A receptor expressed in HEK293 cells after 1 hr. In kind it is cell-based. In a few lines: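 Membranes from stably transfected HEK293 cells (human 5-HT1A), homogenized in 50 mM Tris–HCl, 0.1 mM EDTA, 4 mM MgCl2, 10 µM pargyline, 0.1% ascorbate; incubated 1 h at room temperature, then rapid filtration and radioactivity counting. Nonspecific binding with 10 µM 5-HT.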

The target in test [3] is 5-hydroxytryptamine receptor 6 (Homo sapiens, UniProt P50406). Briefly: Displacement of [3H]-LSD from human 5-HT6 receptor expressed in HEK293 cells after 1 hr. The class given is cell-based.
Test [4] addresses D(2) dopamine receptor (Homo sapiens, UniProt P14416). As to the kind of experiment: Binding affinity to human dopamine D2L receptor expressed in HEK293 cells after 1 hr. The class given is cell-based.
The species entered for test [5] is Homo sapiens. Briefly: Selectivity ratio of Ki for human 5-HT1A receptor to Ki for human 5-HT7b receptor.

Chain of 5-hydroxytryptamine receptor 7 (P34969 whole entry): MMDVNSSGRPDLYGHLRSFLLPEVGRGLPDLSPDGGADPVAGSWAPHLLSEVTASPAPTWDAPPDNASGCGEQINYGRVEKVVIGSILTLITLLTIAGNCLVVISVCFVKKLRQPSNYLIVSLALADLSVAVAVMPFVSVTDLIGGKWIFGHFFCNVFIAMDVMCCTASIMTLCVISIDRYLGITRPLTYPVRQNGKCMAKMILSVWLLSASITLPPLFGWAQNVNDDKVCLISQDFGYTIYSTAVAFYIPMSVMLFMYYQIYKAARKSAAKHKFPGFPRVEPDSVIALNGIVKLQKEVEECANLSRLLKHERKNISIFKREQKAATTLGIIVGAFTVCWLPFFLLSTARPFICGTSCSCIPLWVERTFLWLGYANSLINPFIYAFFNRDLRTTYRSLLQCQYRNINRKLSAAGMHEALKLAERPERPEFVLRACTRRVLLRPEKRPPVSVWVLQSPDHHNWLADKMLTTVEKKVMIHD
Chain of 5-hydroxytryptamine receptor 6 (P50406 whole entry): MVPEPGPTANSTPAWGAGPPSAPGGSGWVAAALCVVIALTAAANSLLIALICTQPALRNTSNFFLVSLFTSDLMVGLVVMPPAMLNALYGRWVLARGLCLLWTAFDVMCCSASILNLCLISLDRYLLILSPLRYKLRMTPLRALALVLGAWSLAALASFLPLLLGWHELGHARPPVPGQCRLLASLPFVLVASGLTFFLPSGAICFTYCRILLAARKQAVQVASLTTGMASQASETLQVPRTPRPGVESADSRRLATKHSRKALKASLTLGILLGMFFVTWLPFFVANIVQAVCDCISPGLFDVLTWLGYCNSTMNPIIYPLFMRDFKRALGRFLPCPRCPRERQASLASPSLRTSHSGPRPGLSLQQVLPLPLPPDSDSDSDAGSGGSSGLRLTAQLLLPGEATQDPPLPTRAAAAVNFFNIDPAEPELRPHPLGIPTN
Chain of D(2) dopamine receptor (P14416 whole entry): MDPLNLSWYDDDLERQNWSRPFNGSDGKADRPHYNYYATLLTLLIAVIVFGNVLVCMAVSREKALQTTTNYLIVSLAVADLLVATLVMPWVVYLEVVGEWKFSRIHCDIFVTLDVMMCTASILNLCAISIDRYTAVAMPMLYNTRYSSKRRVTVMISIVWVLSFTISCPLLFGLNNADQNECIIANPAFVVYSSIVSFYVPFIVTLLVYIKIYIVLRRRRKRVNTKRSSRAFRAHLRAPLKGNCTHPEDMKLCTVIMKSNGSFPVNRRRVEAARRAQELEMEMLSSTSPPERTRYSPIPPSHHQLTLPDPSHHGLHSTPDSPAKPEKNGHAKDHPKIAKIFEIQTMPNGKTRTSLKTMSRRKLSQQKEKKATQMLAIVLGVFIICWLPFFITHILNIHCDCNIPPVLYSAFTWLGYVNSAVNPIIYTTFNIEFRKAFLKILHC

Regarding `CC(C)c1ccccc1OCCN1CCC(CNS(=O)(=O)c2ccc(F)cc2)CC1`, the inhibition constant (Ki) was 60 nM in test [1], 141 nM in test [2], 313 nM in test [3] and 50 nM in test [4]. The Ratio Ki in test [5] is 2.

`COc1ccc(OC)c(S(=O)(=O)NCC2CCN(CCOc3ccccc3C(C)C)CC2)c1` displayed an inhibitory constant (Ki) in test [1] of 27 nM.

For `CCOc1ccccc1C(=O)NC1CCN(CCOc2cccc(-c3ccccc3)c2)C1` (stereo not given), the Ki in test [1] came to 1100 nM.

Take `O=C(NC1CCN(CCOc2ccccc2-c2ccccc2)C1)c1ccc2ccccc2n1` (stereo not given): the Ki in test [1] worked out at 41 nM; in test [2], 45 nM; in test [3], 1340 nM; in test [4] it was 24 nM. For the same compound, the Ratio Ki in test [5] came to 1.

As for `CCOc1ccccc1C(=O)NC1CCN(CCOc2cccc(F)c2)CC1`, the Ki in test [1] is 2380 nM; in test [2], 456 nM; in test [3], 3780 nM; in test [4], 76 nM. The Ratio Ki in test [5] was < 1.

`CSc1ccccc1OCCN1CCC(NS(=O)(=O)c2ccc(Cl)s2)CC1` returned a Ki in test [1] of 17 nM.

Take `CCOc1ccccc1C(=O)NC1CCN(CCOc2ccccc2C(C)C)CC1`: in test [1], the inhibition constant (Ki) is 311 nM.

As to `CCOc1ccccc1C(=O)NC1CCN(CCOc2cccc(NC(C)=O)c2)C1` (stereo not given), affinity in test [1] was put at a Ki of 3370 nM.

For the compound `O=C(NC1CCN(CCOc2ccccc2-c2ccccc2)CC1)c1cccc(F)c1`, in test [1], the Ki was 391 nM.

`O=S(=O)(N[C@@H]1CCN(CCOc2ccccc2-c2ccccc2)C1)c1ccc(Cl)s1`: the results for the Ki in test [2], in test [3] and in test [4] were 75 nM, 202 nM and 39 nM, respectively.

In the case of `CC(C)c1ccccc1OCCN1CC[C@@H](NS(=O)(=O)c2ccc(Cl)s2)C1`, the inhibition constant Ki turned out to be 49 nM in test [2], 200 nM in test [3] and 20 nM in test [4].

As for `O=C(NC1CCN(CCSc2cccc(Cl)c2Cl)C1)c1ccc2ccccc2n1` (stereo not given), the Ki in test [1] stood at 1110 nM.

In the case of `CC(C)c1ccccc1OCCN1CCC(NS(=O)(=O)c2cccc(Cl)c2)C1` (stereo not given), the Ki was 4 nM in test [1], 31 nM in test [2], 245 nM in test [3] and 25 nM in test [4]. Also, in test [5], the Ratio Ki worked out at 8.

In the case of `O=S(=O)(NC1CCN(CCOc2ccccc2-c2ccccc2)C1)c1cccs1` (stereo not given), the Ki was 10 nM in test [1], 45 nM in test [2], 267 nM in test [3] and 16 nM in test [4]. Moreover, the Ratio Ki in test [5] came to 5.

`O=S(=O)(NC1CCN(CCOc2cccc(F)c2)C1)c1cccs1` (stereo not given): the inhibition constant Ki stood at 1440 nM in test [1], 270 nM in test [2], 1780 nM in test [3] and 729 nM in test [4]. Also, in test [5], the Ratio Ki was < 1.

Consider `CCOc1ccccc1C(=O)NC1CCN(CCOc2ccccc2-c2ccccc2)C1` (stereo not given), for which, in test [1], the Ki was determined as 85 nM.

Regarding `O=S(=O)(NCC1CCN(CCOc2ccccc2-c2ccccc2)CC1)c1ccc(Cl)s1`, the Ki in test [1] was determined as 20 nM; in test [2] it was 101 nM; in test [3] it was 410 nM; in test [4], 32 nM. In addition, the Ratio Ki in test [5] was found to be 5.

For `Cc1ccccc1C(=O)NC1CCN(CCOc2ccccc2-c2ccccc2)C1` (stereo not given), the Ki in test [1] worked out at 59 nM.

With `O=S(=O)(NC1CCN(CCOc2ccccc2-c2ccccc2)C1)c1cc(F)ccc1F` (stereo not given), the Ki worked out at 9 nM in test [1], 81 nM in test [2], 515 nM in test [3] and 18 nM in test [4]. In addition, in test [5], the Ratio Ki worked out at 9.

For the compound `CC(C)c1ccccc1OCCN1CCC(NS(=O)(=O)c2ccc(F)cc2)CC1`, the Ki in test [1] came out at 0.3 nM; in test [2] it was 436 nM; in test [3] it was 240 nM; in test [4], 51 nM. The Ratio Ki in test [5] was found to be 1450.

In the case of `O=S(=O)(NC1CCN(CCOc2ccccc2-c2ccccc2)C1)c1ccc(F)cc1` (stereo not given), in test [1], the inhibition constant Ki amounted to 5 nM. This lies in the single-digit nanomolar range.

Compound `O=S(=O)(NC1CCN(CCOc2ccccc2-c2ccccc2)CC1)c1ccc(Cl)s1` had an inhibitory constant (Ki) in test [1] of 12 nM.

For `CCOc1ccccc1C(=O)NC1CCN(CCOc2ccccc2C(C)C)C1` (stereo not given), in test [1], the Ki came out at 204 nM. This Ki lies about 17-fold higher than the previous one.

In turn, `Cc1ccccc1C(=O)NC1CCN(CCSc2cccc(Cl)c2Cl)C1` (stereo not given) showed an inhibition constant (Ki) in test [1] of 427 nM.

In test [1], `CC(C)(C)c1ccccc1OCCN1CCC(NC(=O)c2cccc(F)c2)CC1` displayed an inhibition constant Ki of 1670 nM. Against the preceding compound, the Ki is about 3.9-fold higher.

In the case of `O=C(NC1CCN(CCOc2cccc3c2CCCC3)C1)c1cccc(F)c1` (stereo not given), in test [1], the affinity, expressed as Ki, was 2220 nM. The Ki values of the last two compounds are within 1.5-fold of each other.

Turning to `CSc1ccccc1OCCN1CCC(NC(=O)c2cccs2)CC1`, the Ki in test [1] worked out at 1140 nM.

For `O=C(NC1CCN(CCOc2cccc(Cl)c2Cl)C1)c1ccc2c(c1)OCCO2` (stereo not given), the affinity in test [1] corresponds to a Ki of 161 nM.

In turn, `CCOc1ccccc1C(=O)NC1CCN(CCSc2ccccc2-c2ccccc2)CC1` returned an inhibitory constant (Ki) in test [1] of 329 nM. Compared with the last compound, the Ki is about 2-fold higher.

As to `O=C(NCC1CCN(CCOc2cc(Cl)ccc2Cl)CC1)c1cccc(F)c1`, the affinity in test [1] corresponds to a Ki of 415 nM.

Take `O=C(NC1CCN(CCOc2cccc(-c3ccccc3)c2)C1)c1cccc(F)c1` (stereo not given): the Ki in test [1] was 709 nM.

Take `Cc1ccccc1C(=O)NC1CCN(CCSc2cccc(Cl)c2Cl)CC1`: the affinity in test [1], expressed as Ki, was 815 nM.

On to `Cc1ccccc1C(=O)NCC1CCN(CCOc2ccccc2C(C)(C)C)CC1`, for which the Ki in test [1] was 1500 nM.

In test [1], `O=S(=O)(NC1CCN(CCSc2ccccc2-c2ccccc2)CC1)c1ccc(F)c(F)c1` displayed a Ki of 93 nM. Against the preceding compound, the Ki is about 16-fold lower.

`O=S(=O)(NC1CCN(CCOc2cc(Cl)ccc2Cl)C1)c1ccc(F)c(F)c1` (stereo not given) had an inhibitory constant (Ki) in test [1] of 97 nM. The Ki values of the last two compounds are within 1.5-fold of each other.

`CCOc1ccccc1C(=O)NCC1CCN(CCOc2ccccc2SC)CC1`: the Ki in test [1] amounted to 1190 nM.

`CC(C)c1ccccc1OCCN1CC[C@H](NS(=O)(=O)c2ccc(Cl)s2)C1`: the inhibition constant (Ki) in test [2] was 89 nM; in test [3], 537 nM; in test [4], 25 nM.

As to `O=S(=O)(NC1CCN(CCOc2cc(Cl)ccc2Cl)C1)c1ccc(Cl)s1` (stereo not given), the figures for the inhibitory constant (Ki) in test [2], in test [3] and in test [4] were 717 nM, 225 nM and 78 nM, respectively.

As for `O=S(=O)(NC1CCN(CCOc2ccccc2)C1)c1ccc(Cl)s1` (stereo not given), the results for the inhibitory constant (Ki) in test [2], in test [3] and in test [4] were 65 nM, 957 nM and 318 nM, respectively.

With `Cc1ccccc1C(=O)NCC1CCN(CCOc2cccc3c2CCCC3)CC1`, the inhibition constant Ki in test [1] is 409 nM.

In test [1], `O=C(NC1CCN(CCOc2cc(Cl)ccc2Cl)CC1)c1ccc2ccccc2n1` showed an inhibition constant (Ki) of 873 nM.

For the compound `O=S(=O)(N[C@H]1CCN(CCOc2ccccc2-c2ccccc2)C1)c1ccc(Cl)s1`, the Ki in test [2] is 147 nM; in test [3], 551 nM; in test [4], 8 nM.

`O=C(NC1CCN(CCSc2ccccc2-c2ccccc2)CC1)c1ccc2ccccc2n1` registered an inhibition constant Ki in test [1] of 865 nM.

In turn, `CC(C)c1ccccc1OCCN1CCC(CNC(=O)c2cccs2)CC1` registered a Ki in test [1] of 407 nM. This Ki lies about 2.1-fold lower than the previous one.

Consider `Cc1ccccc1C(=O)NCC1CCN(CCOc2cccc(-c3ccccc3)c2)CC1`, for which the affinity in test [1] corresponds to a Ki of 2670 nM. This Ki lies about 6.6-fold higher than the previous one.

On to `O=C(NC1CCN(CCOc2ccccc2-c2ccccc2)CC1)c1cccs1`, for which the inhibitory constant (Ki) in test [1] was 276 nM.

Regarding `O=S(=O)(c1ccc2cc[nH]c2c1)N1CCC[C@@H]1CCN1CCC(Oc2ccc(Cl)cc2)CC1`, the Ki in test [1] is 3.2 nM; in test [2], 250 nM.

`O=C(NCC1CCN(CCOc2ccccc2-c2ccccc2)CC1)c1ccc2ccccc2n1`: the inhibition constant Ki in test [1] came out at 334 nM.

As for `O=S(=O)(NC1CCN(CCOc2cccc(Cl)c2Cl)C1)c1ccc(Cl)s1` (stereo not given), the Ki stood at 28 nM in test [2], 91 nM in test [3] and 67 nM in test [4].

The values above are taken from ChEMBL document CHEMBL2157986, “The multiobjective based design, synthesis and evaluation of the arylsulfonamide/amide derivatives of aryloxyethyl- and arylthioethyl- piperidines and pyrrolidines as a novel class of potent 5-HT₇ receptor antagonists” (Eur J Med Chem, 2012).
